Laboratory results: PMC6857568 (Molecular Biology of the Cell, 2019)

Tests used:
[1] = system: depolymerizing microtubule plus ends / intersecting microtubules; assay: Outcome of depolymerizing plus end crossing an intersecting microtubule; assay type: biochemical, pig; conditions: for pulling events (in words): 50 or 100 nM (starPEG-(KA7)4-TAMRA); for pick-up of tubulin aggregates tracking depolymerizing plus ends: dynamic microtubule assay
Procedure, shortened: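 Peptide was present in the dynamic-seed assay (14 µM Alexa 647 tubulin, GTP, 35°C). Dual-color time-lapse ran at one frame per 3 s. Peptide intensity at a crossing was the background-corrected integrated intensity of a five-pixel circle, taken in the frame where the depolymerizing plus end crossed the intersecting microtubule. Multiple-peak Gaussian fitting was used.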

[2] = system: dynamic Alexa 647–labeled microtubules; assay: Microtubule dynamics; assay type: biochemical, pig; conditions: vs MOCK
[3] = system: Alexa 647–labeled tubulin; assay: Spontaneous microtubule nucleation assay; assay type: biochemical, pig; conditions: 100 nM, 5 min, 35°C; for microtubules nucleated de novo: ± SD, MOCK 0.6 ± 0.4
[4] = system: taxol-stabilized Atto647N-labeled microtubules; assay: Microtubule-binding by TIRF microscopy on taxol-stabilized microtubules; design: species or system pig
[5] = system: dynamic Alexa 647–labeled microtubules; assay: Bundling of dynamic microtubules; assay type: biochemical, pig; conditions: 50 or 100 nM starPEG-(KA7)4-TAMRA; 50 nM starPEG-(DA7)4-TAMRA; 35°C
Procedure, shortened: (§1)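 Dynamic assay: biotinylated GMP-CPP pig tubulin seeds were bound to anti-biotin antibody, then given 14 µM Alexa 647 tubulin with 1 mM GTP, methylcellulose, casein and oxygen scavenger in PIPES pH 6.8. Peptide was present at the stated concentrations, at 35°C for up to 30 min. Dual-color time-lapse was one frame per 3 s; kymographs were analyzed manually.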

[6] = target: Atto647N-labeled microtubules of pig brain tubulin (pig) (UniProt Q2XVP4); assay: TIRF microscopy binding assay
[7] = system: taxol-stabilized ATTO 647N-labeled microtubules; assay: Single-molecule diffusion and track-switching on the microtubule lattice; assay type: binding, pig
Procedure, shortened: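 Peptide at 1 nM was imaged on taxol microtubules at 25°C in BRB80. Recordings were 5-min continuous streams at 100-ms exposure (532 nm). Single molecules were tracked automatically (minimum 5 frames, maximum 3-frame break) and checked against kymographs. D came from MSD linear regression and from a covariance-based estimator weighted by trajectory length.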

[8] = system: overlaps of taxol-stabilized microtubules; assay: Accumulation in overlaps of taxol-stabilized microtubules; assay type: binding, pig
[9] = system: dynamic Alexa 647–labeled microtubules; assay: Tracking of microtubule ends on dynamic microtubules; assay type: biochemical, pig
Procedure, shortened: as §1

[10] = system: rat kinesin-1 (rKin430-GFP); assay: Kinesin-1 stepping; assay type: biochemical; conditions: 5 and 25 nM
Procedure, shortened: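 GFP-tagged truncated rat kinesin-1 (1–430) ran on antibody-bound taxol microtubules with 1 mM ATP and peptide, at 25°C. Movies were 5 min at 100-ms exposure (488 nm), with a peptide snapshot beforehand. Landing rate, velocity, dwell time and run length were scored manually from kymographs. Gaussian and log-normal fits were applied; half-maxima of cumulative plots were reported.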

[11] = system: depolymerizing microtubule plus ends / intersecting microtubules; assay: Bending forces of pulled microtubules during pulling events; assay type: biochemical, pig; conditions: beam equation, deflection angle ≤30°, corrected force, mean ± SD, N = 11
[12] = system: subtilisin-treated GMP-CPP/taxol double-stabilized microtubules; assay: Binding to subtilisin-treated; design: species or system pig; conditions: C-termini removed
Procedure, shortened: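 GMP-CPP microtubules were digested with 200 µg/ml subtilisin A in BRB80 plus 10 µM taxol for 1 h at 30°C, then stopped with 10 mM PMSF. Digestion was checked by SDS-PAGE. Brightly labeled (1:4) digested and dimly labeled (1:20) undigested microtubules shared one channel. Peptide binding was imaged by TIRF at 25°C in the stabilized-microtubule buffer.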

[13] = average, n = 19 tracking events, 35°C

starPEG-(DA7)4-TAMRA
pulling events (in words) [1]: none | pick-up of tubulin aggregates tracking depolymerizing plus ends [1]: not evident | effect on microtubule dynamics (in words) ([2]; 50 nM): do not change microtubule dynamics compared with MOCK control | microtubules nucleated de novo [3]: 0.8 ± 1.0 MT per minute and field of view | microtubule binding ([4]; high nanomolar concentrations (i.e., >250 nM), charge-inverted control): does not show any microtubule binding | microtubule bundling [5]: not in the presence of 50 nM starPEG-(DA7)4-TAMRA

starPEG-(KA7)4-TAMRA (designed binder)
Kd [6]: 30 nM | concentration at which saturation is reached [6]: 200 nM

starPEG-(KA7)4-TAMRA
diffusion coefficient (overall) ([7]; 25°C, BRB80): ~0.3 µm^2s^–1 | diffusion coefficient D (MSD) ([7]; mean square displacement, linear regression, mean ± SEM, N = 998, 1 nM, 25°C, BRB80): 0.33 ± 0.04 µm^2s^–1 | track-switching at microtubule intersections ([7]; single molecules, taxol-stabilized microtubules): able to switch their microtubule track at microtubule–microtubule intersections | pulling events (in words) [1]: frequent pulling events | pick-up of tubulin aggregates tracking depolymerizing plus ends [1]: eventually picked up surface-associated tubulin aggregates that started to diffuse along the microtubule lattice and tracked depolymerizing plus ends | effect on rescue frequency (in words) ([2]; 50 and 100 nM): 100 nM but not 50 nM starPEG-(KA7)4-TAMRA significantly reduces the rescue frequency | effect on growth velocity (in words) ([2]; 50 or 100 nM): increases the growth velocity significantly | microtubule nucleation (in words) [3]: robust nucleation is evident | microtubules nucleated de novo [3]: 9 ± 2.5 MT per minute and field of view | saturation of microtubule binding ([4]; taxol-stabilized microtubules, BRB80, 25°C): ~200 nM | accumulation in microtubule overlaps (in words) ([8]; low density (5 nM)): preferentially binds to or accumulates in overlaps of taxol-stabilized microtubules | accumulation in microtubule overlaps (in words) ([8]; near a half-saturating concentration (25 nM)): this effect is lost | tracking of growing microtubule plus end ([9]; after rescue event): unable to track the growing microtubule plus end | microtubule shortening during tracked depolymerization events [9, 13]: ~60% | microtubule-bound intensity lost during one depolymerization event [9, 13]: ~30% | minus-end tracking ([9]; dynamic microtubules): could not observe any minus-end-tracking event | concentration on remaining microtubule lattice by end-tracking ([9]; normalized intensity / normalized length): about twofold | effect on kinesin-1 dwell time (in words) [10]: does not significantly affect the motor’s average dwell time | effect on kinesin-1 landing rate (in words) [10]: significantly decreases the landing rate of kinesin-1 in a concentration-dependent manner | effect on kinesin-1 run length (in words) [10]: nor the average motor run length | effect on kinesin-1 velocity (in words) [10]: slightly increased | microtubule bundling [5]: pronounced microtubule bundling | bending force during pulling events (mean) [11]: 4.2 ± 2.7 pN | effect of subtilisin protease treatment on microtubule binding [12]: completely abolishes microtubule binding
